Measured values: ChEMBL document CHEMBL1137639, “Novel small-molecule inhibitors of transmissible gastroenteritis virus” (Antimicrob Agents Chemother, 2007)
Active and inactive are the calls of the source. The rule behind the calls is not given here.

Key:
[1] = target: Replicase polyprotein 1ab (Severe acute respiratory syndrome-related coronavirus, UniProt P0C6X7); test: Inhibition of SARS Coronavirus 3C-like protease expressed in Escherichia coli
[2] = Inhibition of Transmissible gastroenteritis virus TFI recombinant GST-tagged 3C-like protease expressed in Escherichia coli BL21 (DE3)
Summary of the method: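 The TGEV strain TFI 3CLpro was expressed in E. coli BL21(DE3) as a GST fusion, purified on glutathione resin, and had the tag cleaved with PreScission protease. IC50 came from at least eight concentrations.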

[3] = test system: Transmissible gastroenteritis virus; test: Antiviral activity against Transmissible gastroenteritis virus TFI infected in swine testicle cells assessed as inhibition of S and N protein expression treated 2 hrs before infection measured after 6 hrs post infection by indirect immunofluorescent assay; assay type: functional, organism-based; conditions: Alphacoronavirus 1, TFI
Summary of the method: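 ST cells, with or without a 2-h compound pretreatment, infected with TGEV at MOI 10. At 6 h they were fixed in 80% acetone and stained with mAbs to S and N protein, then FITC anti-mouse Ig for 60 min at room temperature. Fluorescence was read at ex 485/em 535 nm. Eight concentrations were tested, and EC50 was taken from dose-response curves.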

[4] = Cytotoxicity against swine testicle cells after 18 hrs; assay type: cell-based, Sus scrofa; conditions: pig
Summary of the method: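 ST cells in MEM with 10% fetal bovine serum were exposed to eight concentrations of compound for 18 h. GI50 was derived from the dose-response curves.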

[5] = test system: Transmissible gastroenteritis virus; test: Antiviral activity against Transmissible gastroenteritis virus TFI infected in swine testicle cells assessed as protection against virus-induced caspase 3 activation at 5 uM after 14 hrs post infection; assay type: functional, organism-based
Summary of the method: (§1)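 TGEV-infected ST cells were treated with compound at 5 µM, and caspase activation was examined at 14 and 18 hpi. Lysates with equal total protein were run on SDS-PAGE and transferred to nitrocellulose. Blots were probed with anti-caspase-3 (β-actin antibody also used) and detected by enhanced chemiluminescence.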

[6] = test system: Transmissible gastroenteritis virus; test: Antiviral activity against Transmissible gastroenteritis virus TFI infected in swine testicle cells assessed as protection against virus-induced caspase 3 activation at 5 uM after 18 hrs post infection; assay type: functional, organism-based; summary of the method: as §1
[7] = test system: Transmissible gastroenteritis virus; test: Antiviral activity against Transmissible gastroenteritis virus TFI infected in swine testicle cells assessed as protection against virus-induced cytopathic effect at 5 uM after 18 hrs post infection; assay type: functional, organism-based
Summary of the method: (§2)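 ST cell monolayers were inoculated with TGEV at MOI 5 and kept at 37°C under 5% CO2. Treatments were 5 µM compound, caspase inhibitor ZVAD-fmk at 100 µM as positive control, or 1% DMSO vehicle. At 18–24 hpi CPE was scored by microscopy as cell rounding, enlargement, syncytia and detachment. Two independent experiments were run.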

[8] = test system: Transmissible gastroenteritis virus; test: Antiviral activity against Transmissible gastroenteritis virus TFI infected in swine testicle cells assessed as protection against virus-induced cytopathic effect at 100 uM after 18 hrs post infection; assay type: functional, organism-based; summary of the method: as §2
[9] = test system: Transmissible gastroenteritis virus; test: Antiviral activity against Transmissible gastroenteritis virus TFI infected in swine testicle cells assessed as protection against virus-induced cytopathic effect at 5 uM after 24 hrs post infection; assay type: functional, organism-based; summary of the method: as §2
[10] = test system: Transmissible gastroenteritis virus; test: Antiviral activity against Transmissible gastroenteritis virus TFI infected in swine testicle cells assessed as protection against virus-induced cytopathic effect at 100 uM after 24 hrs post infection; assay type: functional, organism-based
[11] = test system: Transmissible gastroenteritis virus; test: Antiviral activity against Transmissible gastroenteritis virus TFI infected in swine testicle cells assessed as reduction of N protein expression after 6 hrs post infection by Western blot analysis; assay type: functional, organism-based
Summary of the method: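 TGEV-infected ST cells were treated with compound at 0.3 to 10 µM. Lysates with equal total protein were separated by SDS-PAGE, transferred to nitrocellulose, probed with anti-TGEV N protein antibody, and detected by enhanced chemiluminescence. Three independent experiments were run.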

[12] = test system: Transmissible gastroenteritis virus; test: Antiviral activity against Transmissible gastroenteritis virus TFI infected in swine testicle cells assessed as reduction of N protein mRNA level at 1 uM after 6 hrs post infection by RT-PCR; assay type: functional; set-up: scale not given: the % may be the effect or the level left
Summary of the method: (§3)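 Viral RNA was extracted from lysates of TGEV-infected ST cells for SYBR green real-time RT-PCR, with primers for TGEV N protein or 3CLpro. Cycling was 50°C 2 min and 95°C 10 min, then 40 cycles of 95°C 15 s and 60°C 1 min. Levels were normalized to β-actin by the comparative CT method, with CT measured at least in triplicate.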

[13] = test system: Transmissible gastroenteritis virus; test: Antiviral activity against Transmissible gastroenteritis virus TFI infected in swine testicle cells assessed as reduction of N protein mRNA level at 5 uM after 6 hrs post infection by RT-PCR; assay type: functional; set-up: scale not given: the % may be the effect or the level left; summary of the method: as §3
[14] = test system: Transmissible gastroenteritis virus; test: Antiviral activity against Transmissible gastroenteritis virus TFI infected in swine testicle cells assessed as reduction of N protein mRNA level at 10 uM after 6 hrs post infection after 6 hrs post infection by RT-PCR; assay type: functional; set-up: scale not given: the % may be the effect or the level left; summary of the method: as §3
[15] = test system: Transmissible gastroenteritis virus; test: Antiviral activity against Transmissible gastroenteritis virus TFI infected in swine testicle cells assessed as reduction of 3CL protease mRNA level at 1 uM after 6 hrs post infection by RT-PCR; assay type: functional; set-up: scale not given: the % may be the effect or the level left; summary of the method: as §3
[16] = test system: Transmissible gastroenteritis virus; test: Antiviral activity against Transmissible gastroenteritis virus TFI infected in swine testicle cells assessed as reduction of 3CL protease mRNA level at 5 uM after 6 hrs post infection by RT-PCR; assay type: functional; set-up: scale not given: the % may be the effect or the level left; summary of the method: as §3
[17] = test system: Transmissible gastroenteritis virus; test: Antiviral activity against Transmissible gastroenteritis virus TFI infected in swine testicle cells assessed as reduction of 3CL protease mRNA level at 10 uM after 6 hrs post infection by RT-PCR; assay type: functional; set-up: scale not given: the % may be the effect or the level left; summary of the method: as §3
[18] = test system: Transmissible gastroenteritis virus; test: Antiviral activity against Transmissible gastroenteritis virus TFI infected in swine testicle cells assessed as reduction of N protein mRNA level after 6 hrs post infection by RT-PCR; assay type: functional, organism-based; summary of the method: as §3
[19] = test system: Transmissible gastroenteritis virus; test: Antiviral activity against Transmissible gastroenteritis virus TFI infected in swine testicle cells assessed as reduction of 3CL protease mRNA level after 6 hrs post infection by RT-PCR; assay type: functional, organism-based; summary of the method: as §3

Compound	IC50 [1] [µM]	IC50 [2] [µM]	EC50 [3] [µM]	GI50 at 18 h [4] [µM]	Activity [5]	Activity [6]	Activity [7]	Activity [8]	Activity [9]	Activity [10]	Activity [11]	Activity [12] [%]	Activity [13] [%]	Activity [14] [%]	Activity [15] [%]	Activity [16] [%]	Activity [17] [%]	Activity [18]	Activity [19]
CCN1/C(=C\C(=C/c2sc3ccccc3[n+]2CCCS(=O)(=O)[O-])OC)Sc2ccc(OC)cc21	7.3	3.3	3	13.1	Active	Active	Active	Active	Active	Active									
CCC(=C\c1sc2c3ccccc3ccc2[n+]1CC)/C=C1/Sc2cc(C)c(C)cc2N1CC	5.4	8	2.1	21.3	Active	Active	Active	Active	Active	Active	Dose-dependent effect	2.6	1.3	1.1	1.4	0.5	0.3	Dose-dependent effect	Dose-dependent effect
CCC(=C\c1sc2cc(C)c(C)cc2[n+]1CC)/C=C1/Sc2cc(/C=C/c3ccccc3)ccc2N1CC			1.8		Active	Active	Active	Active	Active	Active									
CCN1/C(=C\C=C\C2=CC(=C/c3sc4ccccc4[n+]3CC)/CC(C)C2)Sc2ccccc21 (configuration not stated)	2	11.9	6.2	> 50	Active	Active	Active	Active	Active	Active	Dose-dependent effect	13.7	2.1	1.4	20.8	2.3	1.4	Dose-dependent effect	Dose-dependent effect
CCC(/C=C1\Sc2cc(/C=C/c3ccccc3)ccc2N1CC)=C\c1sc2cc(C)c(C)cc2[n+]1CC	6.6			> 50															
CCN1/C(=C\C=C\c2sc3ccc(-c4nc5ccccc5s4)cc3[n+]2CC)Sc2ccc(-c3nc4ccccc4s3)cc21	2.5	2.1	> 30	> 50	inactive	inactive													
CCN1/C(=C\C=c2/s/c(=C\c3sc4ccccc4[n+]3CC)n(CC)c2=O)Sc2ccccc21	10	2.2	17.4	> 50	inactive	inactive													
CCN1C(c2ccccc2)=C(c2ccccc2)S/C1=C/C=C/c1sc2c3ccccc3ccc2[n+]1CC.[Cl-]	3.8	4.9	4.5	18.1	Active	Active	Active	Active	Active	Active	Dose-dependent effect	59.6	3	0.4	39.9	1.2	0.2		
C(/C1=C2Sc3ccccc3N2CC1)=C1\CC[n+]2c1sc1ccccc12	10.5	2.2	> 30	> 50	inactive	inactive													
